Screening data as filed in PubChem.
TLR9-MyD88 block – TLR9-MyD88 interaction inhibition; Q9NR96+Q99836; CHO BLA complementation TLR9-MyD88, CCF4 FRET ratio; inhibition, % at 4.98 µM; 340,000 compounds, 0.21% hits;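 active = inhibition above the mean over all tested compounds plus 3 SD, cut at about 21% in these data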;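 also: 0% = DMSO only wells and 100% = clavulanate BLA inhibitor control wells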
SKN-1 block – blocks SKN-1 activity in C. elegans; inhibition, % at 21.8 µM; C. elegans VP596 Pgst-4::GFP/RFP ratio, acrylamide-induced, 24 h; 360,000 compounds, 0.49% hits;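 active = interference check ratio from 0.5 to 1.5 plus GFP to RFP signal ratio inhibition reaching or exceeding a fixed threshold, cut at about 30% in these data, passing the limit was not always enough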
TLR4-MyD88 BLA – blocks binding of human TLR4 to MyD88; HeLa CL3-4 TLR4/MyD88 BLA complementation, FRET ratio; 200,000 compounds, 0.18% hits; AID 861; O00206+Q99836; inhibition, % at 8.4 µM; in the data active = inhibition above about 25%;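 also: 0% = vehicle and 100% = reference inhibitor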
MT1-MMP act inh – inhibitors of human MT1-MMP activation. GFP/RFP ratio change, % at 20 µM. HT1080 RFP-PRO-GFP cells, GFP/RFP ratio fluorescence, overnight; percent of plate control window, DMSO zero. AID 651647. P50281. 360,000 compounds, 0.061% hits;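 active = GFP/RFP ratio change of at least 30% with cell ATP level not reduced by more than half and red fluorescence within 50% of control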
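Assay system: HT1080 RFP-PRO-GFP cells | Dosing: 20 µM single dose, 1% DMSO | Incubation: Cells overnight before dosing, compound overnight, 37 °C, 5% CO2 | Evaluation: GFP/RFP fluorescence ratio | Control set: DMSO-only wells and HT1080 RFP-L50D-GFP cell wells as references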
NOD2 RIPK2 PPI – NOD2-RIPK2 protein interaction inhibition; CHO BLA complementation NOD2-RIPK2, CCF4 ratio; inhibition, % at 4.98 µM; 360,000 compounds, 0.38% hits; AID 624267; in the data active = inhibition above about 21%;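 also: 0% = vehicle only and 100% = reference blocker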
Target sequence (O43353 whole entry, looked up): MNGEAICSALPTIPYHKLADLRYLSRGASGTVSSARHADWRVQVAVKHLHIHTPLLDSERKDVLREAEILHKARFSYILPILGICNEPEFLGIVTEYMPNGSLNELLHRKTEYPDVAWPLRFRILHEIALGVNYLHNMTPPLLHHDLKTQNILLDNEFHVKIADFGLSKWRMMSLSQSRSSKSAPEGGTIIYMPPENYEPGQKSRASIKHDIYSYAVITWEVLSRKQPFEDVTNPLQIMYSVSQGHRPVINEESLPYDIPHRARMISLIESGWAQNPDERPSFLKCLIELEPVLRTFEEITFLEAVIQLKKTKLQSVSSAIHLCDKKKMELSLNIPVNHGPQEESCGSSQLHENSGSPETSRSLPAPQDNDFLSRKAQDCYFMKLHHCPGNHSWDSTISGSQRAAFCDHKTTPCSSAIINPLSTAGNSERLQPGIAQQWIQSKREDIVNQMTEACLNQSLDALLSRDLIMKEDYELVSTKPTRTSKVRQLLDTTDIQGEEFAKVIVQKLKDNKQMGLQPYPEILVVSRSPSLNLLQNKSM
TLR9-MyD88 conf – TLR9-MyD88 interaction inhibition, confirmation. shares compounds with TLR9-MyD88 block. CHO TLR9/MyD88 BLA complementation, CCF4 FRET ratio. inhibition, % at 4.98 µM. 680 compounds, 51% hits. AID 540250;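 active = mean inhibition across three repeats above about 21% taken from the earlier screen, limit read from the data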;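 also: blue over green emission ratio reports constitutive TLR9 MyD88 association via BLA complementation; 0% = DMSO vehicle wells and 100% = clavulanate BLA inhibitor wells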
BLA nonselective – non-selective beta-lactamase inhibitors in TLR9-MyD88 counter-screen | shares compounds with TLR9-MyD88 block | CHO-BLA cells, CCF4 FRET ratio, BLA reporter | inhibition, % at 4.98 µM | 680 compounds, 7% hits | AID 540251;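 active = mean inhibition above a 50% cutoff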;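 also: counterscreen of TLR9-MyD88 hits on CMV-driven BLA in CHO-K1 cells; 0% = DMSO alone and 100% = clavulanate blocking BLA; higher means less blue over green ratio so more BLA blockade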
TLR9 CHO cytotox – CHO cell toxicity counter-screen for TLR9-MyD88 inhibitors; shares compounds with TLR9-MyD88 block; TLR9-MyD88 CHO cells cytotoxicity, luminescence; 680 compounds, 39% hits; inhibition, % at 4.98 µM; AID 588336; in the data active = inhibition above about 11%
* hit, by the source's call. An excerpt weighted towards active compounds, which were near 0.99% of everything screened.

How did CC1CCN(c2ccc3c(c2)S(=O)(=O)c2ccccc2C3=O)CC1 do in these assays?
TLR9-MyD88 block: 32.0*; SKN-1 block: 16.9; MT1-MMP act inh: -123.9; NOD2 RIPK2 PPI: 19.3; TLR9-MyD88 conf: 22.0*; BLA nonselective: 23.6; TLR9 CHO cytotox: 4.8

How did CN(C)S(=O)(=O)c1ccc(C(=O)Nc2ccc3nc(N4CCOCC4)sc3c2)cc1 do in these assays?
TLR9-MyD88 block: -18.3; SKN-1 block: -11.1; MT1-MMP act inh: -0.3; NOD2 RIPK2 PPI: 0.1

Results for O=C(CSc1nc(O)cc(=O)n1-c1ccccc1)NCc1ccccc1 ?
TLR9-MyD88 block: 21.0*; SKN-1 block: 1.7; TLR4-MyD88 BLA: -10.2; MT1-MMP act inh: -0.6; NOD2 RIPK2 PPI: 10.8; TLR9-MyD88 conf: 2.3; BLA nonselective: 3.2; TLR9 CHO cytotox: -0.9

What do the screens show for `Cc1cc([N+](=O)[O-])nn1Cc1ccc(C(=O)N/N=C/c2ccc(N(C)C)cc2)cc1`?
TLR9-MyD88 block: -12.7; SKN-1 block: -8.2; MT1-MMP act inh: 0.7; NOD2 RIPK2 PPI: -5.2

Results for O=c1c2cc(C(F)(F)F)ccc2sn1-c1ccccc1 ?
TLR9-MyD88 block: 23.3*; SKN-1 block: 5.0; MT1-MMP act inh: 1.7; NOD2 RIPK2 PPI: -2.5; TLR9-MyD88 conf: 25.6*; BLA nonselective: -4.7; TLR9 CHO cytotox: 58.3*

Results for O=C(COC(=O)c1cccc(Br)c1)Nc1ccc2[nH]c(=O)[nH]c2c1 ?
TLR9-MyD88 block: 20.9*; SKN-1 block: 9.4; MT1-MMP act inh: 0.4; NOD2 RIPK2 PPI: 2.6; TLR9-MyD88 conf: 0.5; BLA nonselective: -2.3; TLR9 CHO cytotox: 3.2

What do the screens show for `N/C(=N\OC(=O)c1cc(Cl)ccc1Cl)c1ccncc1`?
TLR9-MyD88 block: 0.8; SKN-1 block: 19.1; TLR4-MyD88 BLA: 19.4; MT1-MMP act inh: -4.5; NOD2 RIPK2 PPI: -3.0

Results for CC(c1nnc(SCC(=O)c2c(N)n(C3CC3)c(=O)[nH]c2=O)n1-c1ccc(F)cc1)N(C)C (stereo not drawn) ?
TLR9-MyD88 block: 6.2; SKN-1 block: -0.3; MT1-MMP act inh: 3.7; NOD2 RIPK2 PPI: -9.4

What do the screens show for `COc1cccc(S(=O)(=O)N(C)C[C@@H]2OCc3cnnn3CCCC(=O)N([C@@H](C)CO)C[C@H]2C)c1`?
TLR9-MyD88 block: -2.8; SKN-1 block: -21.1; MT1-MMP act inh: 4.8; NOD2 RIPK2 PPI: -3.6

Results for CCN(C(=O)COC(=O)c1ccc[nH]c1=O)c1cccc2ccccc12 ?
TLR9-MyD88 block: 6.0; SKN-1 block: 19.1; MT1-MMP act inh: -0.2; NOD2 RIPK2 PPI: -11.5

How did CSc1ccc(S(=O)(=O)NC2CC2)cc1 do in these assays?
TLR9-MyD88 block: -1.9; SKN-1 block: -2.2; MT1-MMP act inh: 1.4; NOD2 RIPK2 PPI: -3.6

Results for COc1ccc(NS(=O)(=O)c2cc([N+](=O)[O-])ccc2N/N=C\c2c(C)[nH]c3ccccc23)cc1 ?
TLR9-MyD88 block: 5.6; SKN-1 block: 25.4; TLR4-MyD88 BLA: 10.2; MT1-MMP act inh: -150.2; NOD2 RIPK2 PPI: 9.3

How did CCOc1ccc(NC(=S)C(C#N)=C2N(C)c3ccccc3N2C)cc1 do in these assays?
TLR9-MyD88 block: 7.5; SKN-1 block: -3.6; TLR4-MyD88 BLA: -10.0; MT1-MMP act inh: 0.1; NOD2 RIPK2 PPI: -8.5

How did CC(C)N(CCCNC(=O)c1nn(C)c2c1CS(=O)(=O)c1ccccc1-2)Cc1ccccc1 do in these assays?
TLR9-MyD88 block: -11.7; SKN-1 block: -0.1; MT1-MMP act inh: 2.4; NOD2 RIPK2 PPI: 4.9

How did CC(C)(C)c1cc(NC(=O)c2c(F)cccc2Cl)n(-c2ccccc2)n1 do in these assays?
TLR9-MyD88 block: 22.8*; SKN-1 block: 4.1; MT1-MMP act inh: 0.2; NOD2 RIPK2 PPI: 1.4; TLR9-MyD88 conf: 3.0; BLA nonselective: 4.0; TLR9 CHO cytotox: 0.8

What do the screens show for `O=C(Nc1c(-c2ccccc2)[nH][nH]c1=O)c1cccs1`?
SKN-1 block: 3.4; MT1-MMP act inh: -2.1; NOD2 RIPK2 PPI: -0.1

Results for CC(OC(=O)/C(C#N)=C/c1ccc(N(C)C)cc1)C(=O)N(C)c1ccccc1 (stereo not drawn) ?
TLR9-MyD88 block: -7.0; SKN-1 block: 46.3*; MT1-MMP act inh: -50.3; NOD2 RIPK2 PPI: 9.6

Results for CCCCN(CCCC)c1nc2ccccc2nc1C(C#N)C(=O)NCCCOC (stereo not drawn) ?
TLR9-MyD88 block: 40.0*; SKN-1 block: -14.8; TLR4-MyD88 BLA: 19.4; MT1-MMP act inh: -2.6; NOD2 RIPK2 PPI: -7.9; TLR9-MyD88 conf: 8.8; BLA nonselective: 12.6; TLR9 CHO cytotox: 5.7

What do the screens show for `COCCCNC(=S)Nc1c(C)cc(C)cc1C`?
TLR9-MyD88 block: -10.7; SKN-1 block: 5.5; MT1-MMP act inh: -0.3; NOD2 RIPK2 PPI: 3.6

What do the screens show for `COc1cc2ccccc2cc1C(=O)Nc1nccs1`?
TLR9-MyD88 block: 11.9; SKN-1 block: 57.6*; MT1-MMP act inh: -5.1; NOD2 RIPK2 PPI: -3.0

What do the screens show for `CC(=O)Nc1nc2ccccc2n1CCOc1ccccc1`?
TLR9-MyD88 block: 4.8; SKN-1 block: -7.8; TLR4-MyD88 BLA: -4.1; MT1-MMP act inh: 9.6; NOD2 RIPK2 PPI: 3.0

What do the screens show for `NS(=O)(=O)c1ccc(NC(=O)CSc2nc3ccccc3nc2N2CCOCC2)cc1`?
TLR9-MyD88 block: -1.9; SKN-1 block: 4.6; MT1-MMP act inh: -3.5; NOD2 RIPK2 PPI: -3.6

Results for CCOc1ccc(C2C=C(c3ccccc3)Nc3nnnn32)cc1 (stereo not drawn) ?
TLR9-MyD88 block: 18.6; SKN-1 block: 8.0; TLR4-MyD88 BLA: 4.4; MT1-MMP act inh: -11.5; NOD2 RIPK2 PPI: 1.2

Results for CS(=O)(=O)c1sc2nc(-c3cccs3)cc(-c3ccccc3)c2c1N ?
TLR9-MyD88 block: 24.9*; SKN-1 block: 3.5; TLR4-MyD88 BLA: 14.9; MT1-MMP act inh: -14.4; NOD2 RIPK2 PPI: 3.1; TLR9-MyD88 conf: 19.1; BLA nonselective: 17.0; TLR9 CHO cytotox: 4.4
